Measured values: ChEMBL document CHEMBL1138317, “Antibacterial oxazolidinones possessing a novel C-5 side chain. (5R)-trans-3-[3-Fluoro-4- (1-oxotetrahydrothiopyran-4-yl)phenyl]-2- oxooxazolidine-5-carboxylic acid amide (PF-00422602), a new lead compound” (J Med Chem, 2007)
In brackets after ≈: the same amount, converted by molar mass.

Assays:
Enterococcus faecalis = experiment: Antibacterial activity against vancomycin-resistant Enterococcus faecalis MGH2 EF1 by microbroth technology; format: functional
Summary of the method: (§1)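 Drug-resistant panel strains (levofloxacin/oxacillin-resistant S. aureus, levofloxacin/penicillin-resistant S. pneumoniae, vancomycin-resistant E. faecalis and E. faecium). Broth microdilution MIC in µg/mL; value reported as MIC90 across the strains of each resistant group.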

Streptococcus pneumoniae = experiment: Antibacterial activity against levofloxacin-penicillin-resistant Streptococcus pneumoniae SV1 SP3 by microbroth technology; format: functional; summary of the method: as §1
Staphylococcus aureus [1] = experiment: Antibacterial activity against levofloxacin-oxacillin-resistant Staphylococcus aureus UC76 SA1 by micro-broth technology; format: functional; summary of the method: as §1
Escherichia coli = experiment: Inhibition of protein synthesis in Escherichia coli by cell-free transcription-translation assay; format: functional
Summary of the method: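 E. coli cell-free coupled transcription/translation run in microtiter format with a luciferase reporter; luminescence was the read-out for protein synthesis.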

Haemophilus influenzae = experiment: Antibacterial activity against Haemophilus influenzae by micro-broth technology; format: functional
Summary of the method: (§2)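 MIC determined by broth microdilution, reported in µg/mL.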

[2] = biological target: T1, Amine oxidase [flavin-containing] A (Homo sapiens, UniProt P21397); experiment: Inhibition of human recombinant MAOA
T1 sequence (P21397 whole entry): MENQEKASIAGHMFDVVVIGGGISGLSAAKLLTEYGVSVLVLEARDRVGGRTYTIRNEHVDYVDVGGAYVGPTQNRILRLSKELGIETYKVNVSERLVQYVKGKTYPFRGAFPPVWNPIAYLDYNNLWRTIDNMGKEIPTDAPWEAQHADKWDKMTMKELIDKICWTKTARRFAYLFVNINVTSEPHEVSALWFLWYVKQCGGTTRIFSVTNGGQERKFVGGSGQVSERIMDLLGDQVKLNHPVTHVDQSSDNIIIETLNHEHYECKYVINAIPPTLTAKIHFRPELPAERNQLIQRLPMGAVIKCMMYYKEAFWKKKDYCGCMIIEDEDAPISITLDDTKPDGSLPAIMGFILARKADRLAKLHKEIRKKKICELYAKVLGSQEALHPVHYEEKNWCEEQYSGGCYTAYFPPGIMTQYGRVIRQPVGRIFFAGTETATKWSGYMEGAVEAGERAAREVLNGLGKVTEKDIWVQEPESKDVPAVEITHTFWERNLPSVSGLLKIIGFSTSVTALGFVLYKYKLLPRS

Moraxella catarrhalis = experiment: Antibacterial activity against Moraxella catarrhalis by microbroth technology; format: functional; summary of the method: as §2
Enterococcus faecium = experiment: Antibacterial activity against vancomycin-resistant Enterococcus faecium by micro-broth technology; format: functional; summary of the method: as §1
[3] = Cmax in Sprague-Dawley rat at 20 mg/kg, po; format: ADME, organism-based; set-up: dose 20 mg/kg, route oral; conditions: in vivo
[4] = Clearance in Sprague-Dawley rat at 10 mg/kg, iv; format: ADME, organism-based; set-up: dose 10 mg/kg, route intravenous; conditions: in vivo
Staphylococcus aureus [5] = experiment: Antibacterial activity against Staphylococcus aureus UC76 in po dosed CD1 mouse systemic infection model assessed as mortality after 7 days; format: functional
[6] = Half life in Sprague-Dawley rat at 20 mg/kg, po; format: ADME, organism-based; set-up: dose 20 mg/kg, route oral; conditions: in vivo
[7] = AUC in Sprague-Dawley rat at 20 mg/kg, po; format: ADME, organism-based, Plasma; set-up: dose 20 mg/kg, route oral; conditions: Sprague-Dawley, plasma
[8] = Bioavailability in Sprague-Dawley rat at 20 mg/kg, po; format: ADME, organism-based; conditions: Sprague-Dawley, in vivo
[9] = Volume of distribution at steady state in Sprague-Dawley rat at 10 mg/kg, iv; format: ADME, organism-based; set-up: dose 10 mg/kg, route intravenous; conditions: in vivo, read-out: Vdss

NC(=O)[C@H]1CN(c2ccc(C3CCOCC3)c(F)c2)C(=O)O1
MIC (Enterococcus faecalis): 4 µg/mL (≈ 13 µM)
MIC (Streptococcus pneumoniae): 2 µg/mL (≈ 6.49 µM)
MIC (Staphylococcus aureus [1]): 4 µg/mL (≈ 13 µM)
IC50 (Escherichia coli): 6.1 µM
MIC (Haemophilus influenzae): > 8 µg/mL
IC50 [2]: 58 µM
MIC (Moraxella catarrhalis): > 8 µg/mL
MIC (Enterococcus faecium): 8 µg/mL (≈ 25.9 µM)

NC(=O)[C@H]1CN(c2ccc(C3CCS(=O)(=O)CC3)c(F)c2)C(=O)O1
MIC90 (Enterococcus faecalis): 2 µg/mL (≈ 5.61 µM)
Cmax [3]: 1880 ng/mL
clearance [4]: 12.9 mL/min/kg
PD50 (Staphylococcus aureus [5]): 2.1 mg/kg
MIC90 (Streptococcus pneumoniae): 2 µg/mL (≈ 5.61 µM)
half-life [6]: 1.58 h
MIC90 (Staphylococcus aureus [1]): 2 µg/mL (≈ 5.61 µM)
IC50 (Escherichia coli): 5.89 µM
MIC (Haemophilus influenzae): > 8 µg/mL
IC50 [2]: 105 µM
MIC (Moraxella catarrhalis): > 8 µg/mL
AUC [7]: 8620 ng·h/mL
bioavailability [8]: 40%
MIC90 (Enterococcus faecium): 4 µg/mL (≈ 11.2 µM)
Vd [9]: 1.11 L/kg
